For 10 compounds, IC50 and Control results are on record in ChEMBL document CHEMBL1129491, “Synthesis of non-nucleoside analogs of toyocamycin, sangivamycin, and ++thiosangivamycin: influence of various 7-substituents on antiviral activity” (J Med Chem, 1996).

The subject of assay [1] is HFF. Nature of the assay: Cytotoxicity against HFF cells, estimated by visual scoring of cells not affected by virus infection in the plaque reduction assay. In kind it is functional, cell-based. To be noted: Homo sapiens. A digest of the protocol:
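Uninfected areas of HFF monolayers in the HCMV plaque-reduction assay examined at 35-fold magnification. Drug-induced cytopathology scored 0–4 on the day plaques were stained and counted.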

The subject of assay [2] is KB. As to the kind of experiment: Cytotoxic activity tested against exponentially growing KB cells, determined by staining method. To be noted: Homo sapiens. In kind it is functional, cell-based. In outline: (§1)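 KB cells (human oral epidermoid carcinoma) kept in MEM(H) with 10% calf serum and tested while exponentially growing. Toxicity measured by a previously described staining method. IC50 from linear regression of percent inhibition against log drug concentration; two or more experiments averaged.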

For assay [3], the system named is Human betaherpesvirus 5. Nature of the assay: Antiviral activity against Human Cytomegalovirus (HCMV) replication in a plaque reduction assay. In kind it is functional, organism-based. In outline: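 Towne strain HCMV (plaque-purified P0) on HFF monolayers in MEM(E) with 10% FBS. Inoculum ca. 100 PFU per 0.2 mL; compounds dissolved in the overlay medium; plaques counted after staining. IC50 from linear regression of percent inhibition against log concentration. Ganciclovir as positive control; two or more experiments averaged.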

In assay [4] the test system is Human alphaherpesvirus 1. As to the kind of experiment: Antiviral activity against HSV-1 replication was evaluated by ELISA. Format: functional, organism-based. A digest of the protocol: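 HSV-1 strain S-148 ELISA following Prichard and Shipman. Drug concentrations applied to infected cultures; percent inhibition regressed linearly against log concentration and IC50 read from the regression line. Acyclovir as positive control. Most assays averaged over two or more experiments, but HSV-1 ELISAs were run once.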
On the technique in general: An ELISA detects its analyte on a solid surface through an enzyme-linked reagent.

Assay [5] concerns L1210. As to the kind of experiment: In vitro cytotoxicity against growth rate of L1210 cell at 100 micro M was evaluated. Format: functional, Mus musculus. A digest of the protocol: (§2)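 L1210 murine leukemia cells in Fischer's medium with 10% heat-inactivated horse serum (56 °C, 30 min), exposed to 100 μM compound. Cells counted at 0, 24, 48, 72 and 96 h. Growth rate taken as the slope of semilog cell number versus time, expressed as percent of untreated control.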

For assay [6], the system named is KB. Nature of the assay: Cytotoxic activity against exponentially growing KB cells was determined by a staining method. To be noted: Homo sapiens. Format: functional, cell-based. A digest of the protocol:
as §1

Assay [7] concerns L1210. As to the kind of experiment: Inhibitory concentration required to decrease the growth rate of L1210 cells to one-half of the control rate. In kind it is functional, cell-based. The following applies: Mus musculus. In outline: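 L1210 cells in Fischer's medium with 10% heat-inactivated horse serum, counted at 0, 24, 48, 72 and 96 h across selected compound concentrations. Growth rate is the semilog slope as percent of control. IC50 is the concentration that halves the growth rate; '>' values give the highest concentration tested.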

Assay [8] has as its system Human betaherpesvirus 5. As to the kind of experiment: Antiviral activity in Human Cytomegalovirus Viral infection was evaluated by ELISA method. Format: functional, organism-based. In outline: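 MRC-5 cells held overnight at 37 °C, then infected with Towne HCMV at moi 0.002 PFU/cell. After 1 h adsorption, up to 10 drug concentrations added in triplicate. Fixed with 95% EtOH after 6.5 days. Blocked, then mouse anti-HCMV monoclonal (1:400, 1 h) and peroxidase anti-mouse (1:1000, 2 h). Read at 450/570 nm, background subtracted; IC50 by log-linear regression.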

Assay [9] deals with L1210. As to the kind of experiment: Percent control against growth rate of L1210 cell at 100 micro M was evaluated. In kind it is functional, Mus musculus. In outline:
as §2

Molecules are shown by their SMILES.

The IC50 is the concentration that gives 50% inhibition. Turning to `COCCOCn1cc(C(N)=O)c2c(N)ncnc21`, the IC50 in assay [1], in [2], in [3] and in assay [4] was over 100 µM in each case. The compound further returned a Control in assay [5] of 92%.
On to `Cc1cccc(Cn2cc(C#N)c3c(N)ncnc32)c1`, for which the IC50 in [6], in assay [1], in assay [3] and in assay [4] was over 100 µM each time.
Consider `N#Cc1cn(COCc2ccccc2)c2ncnc(N)c12`, for which the IC50 in assay [1], in assay [2], in [3] and in assay [4] was over 100 µM each time. In addition, the Control in assay [5] is on record as 83%.
For `NC(=S)c1cn(COCc2ccccc2)c2ncnc(N)c12`, the half-inhibitory concentration (IC50) is over 100 µM in [1]; over 100 µM in assay [2]; 2.6 µM in assay [3]; 100 µM in [7]; 10 µM in assay [4]; 1.8 µM in assay [8]. The compound also returned a Control in assay [5] of 52%.
Take `COCCOCn1cc(C#N)c2c(N)ncnc21`: the IC50 is over 100 µM in [1], over 100 µM in [2], 90 µM in [3] and over 100 µM in assay [4]. This compound also came in with a Control in assay [5] of 88%.
As for `CCOCn1cc(C(N)=O)c2c(N)ncnc21`, the IC50 in assay [1], in assay [2], in assay [3] and in assay [4] was over 100 µM each time. The Control in assay [9] is 91%.
As for `CCOCn1cc(C(=N)S)c2c(N)ncnc21`, the IC50 in assay [1] was 66 µM; in [2], 68 µM; in [3], 2.7 µM; in assay [4], 40 µM; in assay [8] it was 7 µM. For the same compound, the Control in assay [5] is on record as 111%.
Take `COCCOCn1cc(C(N)=S)c2c(N)ncnc21`: the IC50 in assay [1] is over 100 µM; in assay [2], 183 µM; in assay [3], 1 µM; in [4] it was 85 µM; in [8] it was 1.9 µM. For the same compound, the Control in [5] came to 88%.
For the compound `CCOCn1cc(C#N)c2c(N)ncnc21`, the IC50 in [1], in assay [2], in [3] and in [4] was over 100 µM each time. Moreover, the Control in [5] is 76%.
In the case of `NC(=O)c1cn(COCc2ccccc2)c2ncnc(N)c12`, the IC50 in [1] is over 100 µM; in [2], over 100 µM; in [3], over 100 µM; in assay [7], 70 µM; in [4], over 100 µM. In assay [5], this compound came in with a Control of 0%.
